From ChEMBL document CHEMBL1148650, “Synthesis and pharmacological evaluation of novel nitrobenzenic thromboxane modulators as antiplatelet agents acting on both the alpha and beta isoforms of the human thromboxane receptor” (J Med Chem, 2006)

Experiments:
Thromboxane A2 receptor [1] = target: T1, Thromboxane A2 receptor (Homo sapiens, UniProt P21731); experiment: Displacement of [3H]SQ29,548 from TPalpha receptor (short isoform) expressed in COS7 cells
T1 sequence (P21731 whole entry): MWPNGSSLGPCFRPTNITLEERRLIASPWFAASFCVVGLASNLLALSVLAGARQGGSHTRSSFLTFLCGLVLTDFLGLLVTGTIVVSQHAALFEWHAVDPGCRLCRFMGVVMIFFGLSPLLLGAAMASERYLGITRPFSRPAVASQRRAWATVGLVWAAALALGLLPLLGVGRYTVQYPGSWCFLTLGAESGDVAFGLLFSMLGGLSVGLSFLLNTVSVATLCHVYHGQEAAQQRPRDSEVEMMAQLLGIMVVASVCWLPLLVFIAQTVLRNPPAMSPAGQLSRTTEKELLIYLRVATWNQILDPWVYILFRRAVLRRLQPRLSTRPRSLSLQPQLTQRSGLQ

Thromboxane A2 receptor [2] = target: T1, Thromboxane A2 receptor; experiment: Activity at TPbeta (long isoform) receptor expressed in HEK293 cells assessed as ability to antagonize U46619-mediated calcium ion mobilization; assay type: functional, cell-based
Method in brief: (§1)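 HEK293 cells stably overexpressing human TPα or TPβ. Cells were loaded 1 h with Fluo-4/AM (5 µg/mL) and washed in Krebs-HEPES pH 7.4 (150 000 cells/well). Compound (10^-5 to 10^-8 M final) was added 10 min before 1 µM U46619. Fluo-4 signal was calibrated by Triton X-100 and then EGTA (Kd 385 nM) for [Ca2+]i. IC50 is the concentration halving the [Ca2+]i rise.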

Thromboxane A2 receptor [3] = target: T1, Thromboxane A2 receptor; experiment: Activity at TPalpha (short isoform) receptor expressed in HEK293 cells assessed as ability to antagonize U46619-mediated calcium ion mobilization; assay type: functional, cell-based
Method in brief: as §1

[4] = target: T2, Thromboxane A2 receptor (Homo sapiens) (UniProt P21731); experiment: Selectivity index, IC50 for TPalpha/IC50 for TPbeta in HEK293 cells; assay type: functional, cell-based
T2 sequence (whole entry): T1 sequence (P21731 whole entry)
Method in brief: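 Ratio of IC50 TPα to IC50 TPβ, both from the calcium assay in stably transfected HEK293 cells. Fluo-4-loaded cells were preincubated 10 min with compound (10^-5 to 10^-8 M), then stimulated with 1 µM U46619. IC50 is the concentration inhibiting 50% of the [Ca2+]i rise.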

[5] = target: T2, Thromboxane A2 receptor (Homo sapiens); experiment: Selectivity index, IC50 for TPalpha/IC50 for TPbeta in COS7 cells; assay type: cell-based; settings: COS-7
Method in brief: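 Binding used 5 × 10^5 cells in 25 mM HEPES/125 mM NaCl/10 µM indomethacin, pH 7.4, with 10 nM [3H]SQ29,548 and compound at 10^-6 to 10^-11 M, in triplicate, for 30 min at 37 °C. Nonspecific binding: 10 µM unlabeled SQ29,548. Bound ligand was counted after filtration. Index = IC50 TPα/IC50 TPβ.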

Thromboxane A2 receptor [6] = target: T1, Thromboxane A2 receptor; experiment: Displacement of [3H]SQ-29548 from TPbeta receptor (long isoform) expressed in COS7 cells
[7] = target: T2, Thromboxane A2 receptor (Homo sapiens); experiment: Displacement of [3H]SQ29,548 from TPalpha receptor (short isoform) expressed in COS7 cells at 1 nM; settings: COS-7
[8] = target: T2, Thromboxane A2 receptor (Homo sapiens); experiment: Displacement of [3H]SQ-29548 from TPbeta receptor (long isoform) expressed in COS7 cells at 1 nM; settings: COS-7
[9] = target: T2, Thromboxane A2 receptor (Homo sapiens); experiment: Displacement of [3H]SQ-29548 from TPbeta receptor (long isoform) expressed in COS7 cells at 1 uM; assay type: cell-based; settings: COS-7
[10] = target: T2, Thromboxane A2 receptor (Homo sapiens); experiment: Displacement of [3H]SQ29,548 from TPalpha receptor (short isoform) expressed in COS7 cells at 1 uM; assay type: cell-based; settings: COS-7

| IC50 (Thromboxane A2 receptor [1]) | IC50 (Thromboxane A2 receptor [2]) | IC50 (Thromboxane A2 receptor [3]) | Ratio IC50 [4] | Ratio IC50 [5] | IC50 (Thromboxane A2 receptor [6]) | Activity [7] | Activity [8] | Activity [9] | Activity [10] | SMILES |
| --- | --- | --- | --- | --- | --- | --- | --- | --- | --- | --- |
| 1.82 nM | 43.2 nM | 126 nM | 2.92 | 3.11 | 0.58 nM | 32.1% | 49.9% |  |  | CCCCCNC(=O)NS(=O)(=O)c1cc([N+](=O)[O-])ccc1Nc1ccc(Br)c(C)c1 |
|  |  |  |  |  |  | 40.1% | 48.7% |  |  | CCCCCNC(=O)NS(=O)(=O)c1cc([N+](=O)[O-])ccc1Nc1ccc(C)c(C)c1 |
|  |  |  |  |  |  | 38.5% | 43% |  |  | CCCCCNC(=O)NS(=O)(=O)c1cc([N+](=O)[O-])ccc1Sc1ccc(C)cc1 |
| 2.65 nM | 13.6 nM | 50 nM | 3.69 | 0.75 | 3.53 nM | 39.6% | 34.2% |  |  | CCCCCNC(=O)NS(=O)(=O)c1cc([N+](=O)[O-])ccc1Nc1ccc(C)cc1 |
|  |  |  |  |  |  | 45.3% | 45.3% |  |  | CCCCCNC(=O)NS(=O)(=O)c1cc([N+](=O)[O-])ccc1Nc1ccccc1C |
| 1.08 nM | 76.5 nM | 538 nM | 7.03 | 1.55 | 0.7 nM | 49.7% | 49.7% |  |  | CCCCCNC(=O)NS(=O)(=O)c1cc([N+](=O)[O-])ccc1Nc1cc(C)cc(C)c1 |
|  |  |  |  |  |  | 28.6% | 33.1% |  |  | CCCCCNC(=O)NS(=O)(=O)c1cc([N+](=O)[O-])ccc1Nc1cc(C)ccc1C |
| 1.01 nM | 45.5 nM | 60.4 nM | 1.33 | 0.23 | 4.43 nM | 48.5% | 35.8% |  |  | CCCCCNC(=O)NS(=O)(=O)c1cc([N+](=O)[O-])ccc1Nc1cccc(C)c1 |
|  |  |  |  |  |  | 48.9% | 52.7% |  |  | CCCCCNC(=O)NS(=O)(=O)c1cc([N+](=O)[O-])ccc1Nc1ccc(Cl)cc1 |
| 2.63 nM | 55.4 nM | 139 nM | 2.52 | 4.02 | 0.65 nM | 35.5% | 48.5% |  |  | CCCCCNC(=O)NS(=O)(=O)c1cc([N+](=O)[O-])ccc1Oc1ccc(C)cc1 |
|  |  |  |  |  |  | 42.3% | 39.9% |  |  | CCCCCNC(=O)NS(=O)(=O)c1cc([N+](=O)[O-])ccc1Nc1ccc(C)cc1C |
|  |  |  |  |  |  | 44.6% | 39% |  |  | CCCCCNC(=O)NS(=O)(=O)c1cc([N+](=O)[O-])ccc1Nc1cccc(C)c1C |
| 0.72 nM | 58.5 nM | 526 nM | 9 | 0.45 | 1.58 nM | 55.2% | 46.1% |  |  | CCCCCCNC(=O)NS(=O)(=O)c1cc([N+](=O)[O-])ccc1Oc1ccc(C)cc1 |

Continued, compound first:

| SMILES | IC50 (Thromboxane A2 receptor [1]) | IC50 (Thromboxane A2 receptor [2]) | IC50 (Thromboxane A2 receptor [3]) | Ratio IC50 [4] | Ratio IC50 [5] | IC50 (Thromboxane A2 receptor [6]) | Activity [7] | Activity [8] | Activity [9] | Activity [10] |
| --- | --- | --- | --- | --- | --- | --- | --- | --- | --- | --- |
| Cc1ccc(Nc2ccc([N+](=O)[O-])cc2S(=O)(=O)NC(=O)NCc2ccccc2)cc1 | 1.9 nM | 45 nM | 64.5 nM | 1.43 | 1.62 | 1.17 nM | 32.9% | 49.3% |  |  |
| CCCCCCCNC(=O)NS(=O)(=O)c1cc([N+](=O)[O-])ccc1NC1CCCCC1 | 2.5 nM | 55.5 nM | 92.9 nM | 1.67 | 0.93 | 2.68 nM | 29.5% | 36.4% |  |  |
| Cc1cc(Nc2ccc([N+](=O)[O-])cc2S(=O)(=O)NC(=O)NC(C)(C)C)ccc1Br |  |  |  |  |  |  | 28.5% | 25% |  |  |
| CCCCCCCCNC(=O)NS(=O)(=O)c1cc([N+](=O)[O-])ccc1NC1CCCCC1 |  |  |  |  |  |  | 17.1% | 24.1% |  |  |
| CCC(C)NC(=O)NS(=O)(=O)c1cc([N+](=O)[O-])ccc1Nc1c(C)cccc1C (stereo unspecified) |  |  |  |  |  |  |  |  | 42.5% | 48.4% |
| CCCCCNC(=O)NS(=O)(=O)c1cc([N+](=O)[O-])ccc1Oc1ccccc1C |  |  |  |  |  |  | 35.2% | 36.8% |  |  |
| CCCCC/N=C(\NC#N)NS(=O)(=O)c1cc([N+](=O)[O-])ccc1Nc1cc(C)cc(C)c1 |  |  |  |  |  |  | 48% | 53.4% |  |  |
| Cc1ccc(Nc2ccc([N+](=O)[O-])cc2S(=O)(=O)NC(=O)NC2CCCCC2)cc1 |  |  |  |  |  |  | 31.1% | 29% |  |  |
| Cc1ccc(Oc2ccc([N+](=O)[O-])cc2S(=O)(=O)NC(=O)NC2CCCCC2)cc1 | 1.52 nM | 70.2 nM | 601 nM | 8.56 | 1.93 | 0.79 nM | 49.8% | 51.9% |  |  |
| CCCCCNC(=O)NS(=O)(=O)c1cc([N+](=O)[O-])ccc1Nc1c(C)cc(C)cc1C |  |  |  |  |  |  | 27.9% | 27.5% |  |  |
| CCCCCNC(=O)NS(=O)(=O)c1cc([N+](=O)[O-])ccc1Oc1cccc(C)c1 |  |  |  |  |  |  | 20.1% | 22.8% |  |  |
| CCCCCNC(=O)NS(=O)(=O)c1cc([N+](=O)[O-])ccc1Nc1c(C)cccc1C | 1.52 nM | 47.1 nM | 80.7 nM | 1.71 | 1.03 | 1.48 nM | 36.5% | 54% |  |  |
| CC(C)(C)NC(=O)NS(=O)(=O)c1cc([N+](=O)[O-])ccc1Sc1ccc(Cl)cc1 |  |  |  |  |  |  | 32.5% | 31.7% |  |  |
| CCCCCNC(=O)NS(=O)(=O)c1cc([N+](=O)[O-])ccc1Sc1ccccc1C |  |  |  |  |  |  | 33.4% | 32.7% |  |  |
| CCCCNC(=O)NS(=O)(=O)c1cc([N+](=O)[O-])ccc1Oc1ccc(C)cc1 | 0.74 nM | 52.9 nM | 558 nM | 10.6 | 1.05 | 0.7 nM | 55.7% | 56% |  |  |
| CCC(C)NC(=O)NS(=O)(=O)c1cc([N+](=O)[O-])ccc1Nc1ccc(C)cc1 (stereo unspecified) |  |  |  |  |  |  |  |  | 40.4% | 40.7% |
| CCCCC/N=C(\NC#N)NS(=O)(=O)c1cc([N+](=O)[O-])ccc1Nc1ccc(C)cc1 |  |  |  |  |  |  | 25.5% | 27.2% |  |  |
| Cc1ccc(Sc2ccc([N+](=O)[O-])cc2S(=O)(=O)NC(=O)NC(C)(C)C)cc1 | 0.77 nM | 55.2 nM | 294 nM | 5.32 | 0.44 | 1.74 nM | 47% | 37.7% |  |  |
| Cc1ccc(Oc2ccc([N+](=O)[O-])cc2S(=O)(=O)NC(=O)NC(C)(C)C)cc1 | 1.26 nM | 57.6 nM | 58.3 nM | 1.01 | 0.71 | 1.77 nM | 53.3% | 44.7% |  |  |
| CCCCCNC(=O)NS(=O)(=O)c1cc([N+](=O)[O-])ccc1Sc1ccc(Cl)cc1 |  |  |  |  |  |  | 24.7% | 21.3% |  |  |
| Cc1ccc(Nc2ccc([N+](=O)[O-])cc2S(=O)(=O)NC(=O)NC(C)(C)C)cc1 | 1.05 nM | 53.1 nM | 319 nM | 6.01 | 1.35 | 0.78 nM | 49.5% | 53.6% |  |  |
| Cc1cccc(C)c1Nc1ccc([N+](=O)[O-])cc1S(=O)(=O)NC(=O)NC(C)(C)C | 0.78 nM | 30.8 nM | 56.9 nM | 1.85 | 1.4 | 0.56 nM | 46.4% | 46.3% |  |  |
| Cc1ccc(Nc2ccc([N+](=O)[O-])cc2S(=O)(=O)NC(=O)N2CCCCC2)cc1 | 0.46 nM | 38.5 nM | 64.8 nM | 1.68 | 0.68 | 0.68 nM | 46.2% | 54.2% |  |  |
| CCCCCCNC(=O)NS(=O)(=O)c1cc([N+](=O)[O-])ccc1NC1CCCCC1 | 0.71 nM | 46.2 nM | 81.2 nM | 1.76 | 0.67 | 1.07 nM | 44.2% | 42.5% |  |  |
